Data set [1] in a line: Unbound clearance in Sprague-Dawley rat at 0.5 mg/kg, iv by LC-MS method. The format is ADME, organism-based. Conditions: in vivo. The method, boiled down:
(§1)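 Male Sprague-Dawley rats, two animals per study, dosed IV at 0.5 mg/kg as a solution in 100% DMSO. Unbound clearance calculated as total clearance divided by rat plasma fraction unbound (CLu = CL/fu).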

Data set [2] in a line: Clearance in human liver microsomes assessed as drug turnover level at 1 uM incubated for 30 mins in presence of NADPH. The format is ADME, Microsome. Particulars: read-out: CLH. The procedure, abridged:
(§2)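 Parent compound at 1 µM incubated with liver microsomes (0.25 mg/mL) in 66.7 mM potassium phosphate with 1 mM NADPH, 37 °C, 30 min; % turnover measured by LC/MS.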
(In general: Liver microsomes are a subcellular fraction often used to study metabolism.)

Data set [3] in a line: Clearance in Sprague-Dawley rat at 0.5 mg/kg, iv by LC-MS method. Particulars: in vivo. In kind it is ADME, organism-based. The method, boiled down: as §1
Data set [4] in a line: Clearance in rat liver microsomes assessed as drug turnover level at 1 uM incubated for 30 mins in presence of NADPH. In kind it is ADME, Microsome. Conditions: read-out: CLH. The method, boiled down:
as §2

Data set [5] is described as follows: Apparent permeability in LLC-PK1 cells by LC-MS method. Conditions: pig. The format is ADME, cell-based, Sus scrofa. The procedure, abridged:
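Passive permeability across LLCPK1 monolayers; apparent permeability (Papp) obtained by mass balance with LC/MS quantitation.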

Data set [6] is described as follows: Aqueous equilibrium solubility at room temperature after 72 hrs at pH 7.4 by HPLC. The format is physicochemical. Particulars: buffer.
Data set [7] in a line: Oral bioavailability in Sprague-Dawley rat at 2 mg/kg by LC-MS method. The format is ADME, organism-based. Conditions: in vivo.

In brackets after ≈: the same amount, converted by molar mass. A value given as a limit tells only on which side of the number the result lay.

What is called clearance is the volume of plasma or blood freed of the substance per unit of time. Low values mean inefficient removal, high ones efficient removal. In turn, `CCNC(=O)c1c(-c2ccccn2)c([C@H](C)Nc2ncnc(N)c2C#N)nc2ccc(F)cc12` yielded a CL free in data set [1] of 102 mL/min/kg. For the same molecule, the microsomal CLint at 1 µM in data set [2] and in data set [4] was < 14 µL/min/mg throughout. For the same molecule, the clearance in data set [3] was 3.33 mL/min/kg.
On to `C[C@H](Nc1ncnc(N)c1C#N)c1nc2ccc(F)cc2c(C(=O)N(C)C)c1-c1ccccc1`, for which the microsomal CLint at 1 µM in data set [2] was found to be 198 µL/min/mg; in data set [4], 426 µL/min/mg.
For `CC(C)NC(=O)c1c(-c2ccccc2)c([C@H](C)Nc2ncnc(N)c2C#N)nc2ccc(F)cc12` the same measures were 51 µL/min/mg and < 14 µL/min/mg.
With `C[C@H](Nc1ncnc(N)c1C#N)c1nc2ccc(F)cc2c(C(=O)N2CCNCC2)c1-c1ccccc1`, the CL free in data set [1] came to 1000 mL/min/kg. For the same molecule, the results for the microsomal CLint at 1 µM in data set [2] and in data set [4] were 82 µL/min/mg and 50 µL/min/mg, respectively. Besides, in data set [3], the clearance was 15 mL/min/kg.
For `CNCCNC(=O)c1c(-c2ccccn2)c([C@H](C)Nc2ncnc(N)c2C#N)nc2ccc(F)cc12` the same measures were 468 mL/min/kg, 33 µL/min/mg, < 14 µL/min/mg and 16.7 mL/min/kg.
What is called Papp is the rate of passage across a membrane or cell layer, normalised by area and donor concentration. For orientation: solubility (thermodynamic) means solubility found after equilibrating the solid with the medium. By bioavailability is commonly meant the share of a dose that reaches the circulation, judged against a reference dose that is usually intravenous. In data set [1], `C[C@H](Nc1ncnc2[nH]cnc12)c1cc2ccc(F)cc2nc1-c1ccccn1` [AMG-319] gave a CL free of 45 mL/min/kg. In addition, the Papp in data set [5] amounted to 30 ×10⁻⁶ cm/s. The microsomal CLint at 1 µM in data set [2] and in data set [4] was < 14 µL/min/mg each time. The solubility (thermodynamic) at 72 h in data set [6] was > 200 µg/mL. In data set [7], the bioavailability amounted to 54%. Besides, the clearance in data set [3] was 5 mL/min/kg.
Consider `C[C@H](Nc1ncnc(N)c1C#N)c1nc2ccc(F)cc2c(-c2ccccn2)c1-c1ccccn1`, for which the microsomal CLint at 1 µM in data set [2] turned out to be 47 µL/min/mg; in data set [4], 16 µL/min/mg.
For `C[C@H](Nc1ncnc(N)c1C#N)c1nc2ccc(F)cc2c(C(=O)N2CC(O)C2)c1-c1ccccc1` the same measures were 40 µL/min/mg and 49 µL/min/mg.
The molecule `CNC(=O)c1c(-c2ccccn2)c([C@H](C)Nc2ncnc(N)c2C#N)nc2ccc(F)cc12` had a CL free in data set [1] of 38.3 mL/min/kg. In addition, in data set [5], the apparent permeability coefficient (Papp) was found to be 14.6 ×10⁻⁶ cm/s. Further, the microsomal CLint at 1 µM in data set [2] and in data set [4] was < 14 µL/min/mg in each case. This molecule had a thermodynamic solubility at 72 h in data set [6] of 200 µg/mL (≈ 452 µM). Moreover, in data set [7], the bioavailability was found to be 70%. Moreover, the clearance in data set [3] was 8.33 mL/min/kg.
For the molecule `CCNC(=O)c1c(-c2ccccc2)c([C@H](C)Nc2ncnc(N)c2C#N)nc2ccc(F)cc12`, the microsomal CLint at 1 µM is 22 µL/min/mg in data set [2] and < 14 µL/min/mg in data set [4].
With `CNCCNC(=O)c1c(-c2ccccc2)c([C@H](C)Nc2ncnc(N)c2C#N)nc2ccc(F)cc12`, the microsomal CLint at 1 µM in data set [2] and in data set [4] was < 14 µL/min/mg throughout.
For `C[C@H](Nc1ncnc(N)c1C#N)c1nc2ccc(F)cc2c(C(N)=O)c1-c1ccccc1`, the microsomal CLint at 1 µM in data set [2] and in data set [4] was < 14 µL/min/mg throughout. Further, the clearance in data set [3] was 10 mL/min/kg.
For `CC(Nc1ncnc(N)c1C#N)c1nc2ccc(F)cc2c(C(=O)N2CC(O)C2)c1-c1ccccn1` (racemic), the microsomal CLint at 1 µM in data set [2] and in data set [4] was < 14 µL/min/mg each time.
As for `CC(Nc1ncnc(N)c1C#N)c1nc2ccc(F)cc2c(C(=O)N2CCNCC2)c1-c1ccccn1` (racemic), the microsomal CLint at 1 µM in data set [2] came out at 24 µL/min/mg; in data set [4], 17 µL/min/mg.
For `C[C@H](Nc1ncnc(N)c1C#N)c1nc2ccc(F)cc2c(C(=O)N2CCS(=O)(=O)CC2)c1-c1ccccc1` the same measures were 62 µL/min/mg and 78 µL/min/mg.
In data set [1], `CNC(=O)c1c(-c2ccccn2)c([C@H](C)Nc2ncnc(N)c2C#N)nc2cccc(F)c12` came in with a CL free of 67 mL/min/kg. Besides, the Papp in data set [5] turned out to be 8 ×10⁻⁶ cm/s. The microsomal CLint at 1 µM in data set [2] and in data set [4] was < 14 µL/min/mg each time. The same molecule yielded a thermodynamic solubility at 72 h in data set [6] of 200 µg/mL (≈ 452 µM). This molecule registered a bioavailability in data set [7] of 29%. Besides, the clearance in data set [3] was 11.7 mL/min/kg.
In data set [1], `CNC(=O)c1c(-c2ccccc2)c([C@H](C)Nc2ncnc(N)c2C#N)nc2ccc(F)cc12` displayed a CL free of 75 mL/min/kg. For the same molecule, the microsomal CLint at 1 µM in data set [2] is < 14 µL/min/mg; in data set [4], 15 µL/min/mg. In data set [3], this molecule showed a clearance of 8.33 mL/min/kg.

The record behind these values is ChEMBL document CHEMBL4428047 (J Med Chem, 2016).
